According to ChEMBL document CHEMBL5653632, “PRMT5 inhibition disrupts splicing and stemness in glioblastoma” (Nat Commun, 2021):
Calls of active or inactive are those of the source. The calls are words filed in the database; no cut-off is given here.

What was measured:
[1] = Antiproliferative activity against human G523 cells incubated for 9 to 12 days by IncuCyte zoom live-cell imaging analysis; assay type: functional, cell-based
Procedure, shortened: (§1)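 Adherent culture on poly-L-ornithine/laminin in serum-free NS-A medium with EGF and bFGF (10 ng/mL each) and heparin. Nine concentrations (3 nM–30 µM), three technical replicates per dose, DMSO control, medium and drug refreshed every 5 days, run until DMSO wells were confluent (9–20 days). Confluence was imaged live and normalized to DMSO. Curves were taken at the 95th percentile of time to DMSO confluence, and AAC was calculated.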

[2] = Antiproliferative activity against human G566 cells incubated for 9 to 12 days by IncuCyte zoom live-cell imaging analysis; assay type: functional, cell-based; procedure, shortened: as §1
[3] = system: G411; assay: Induction of senescence in human G411 cells at 1 uM after 5 days by SA-beta-galactosidase based assay; assay type: functional, cell-based; conditions: time 5.0 day
Procedure, shortened: (§2)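 GSCs were treated at 1 µM for 5 days, with SGC2096 and DMSO as controls and n = 3. Cells were fixed in 4% paraformaldehyde for 5 min at RT, stained overnight with SA-β-gal solution, and counterstained with nuclear fast red. Blue cells were counted as a fraction of total cells.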

[4] = Antiproliferative activity against human G800 cells incubated for 9 to 12 days by IncuCyte zoom live-cell imaging analysis; assay type: functional, cell-based; procedure, shortened: as §1
[5] = system: G561; assay: Inhibition of colony formation in human G561 cells assessed as reduction in sphere forming capacity at 1 uM incubated for 14 days by limiting dilution assay; assay type: functional, cell-based; conditions: time 14.0 day
Procedure, shortened: (§3)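 Each GSC line was seeded on non-adherent 96-well plates in 1:2 serial dilutions from 2000 to 4 cells per well, six replicates per dilution, in adherent-culture medium. Treatment was 1 µM, with SGC2096 and DMSO as controls, added on day 1 and replenished weekly. Wells were scored for spheres at 1 and 2 weeks, and sphere frequency was estimated by ELDA (single-hit model). n = 3.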

[6] = system: G411; assay: Inhibition of colony formation in human G411 cells assessed as reduction in sphere forming capacity at 1 uM incubated for 14 days by limiting dilution assay; assay type: functional, cell-based; conditions: time 14.0 day; procedure, shortened: as §3
[7] = Antiproliferative activity against human G626 cells incubated for 9 to 12 days by IncuCyte zoom live-cell imaging analysis; assay type: functional, cell-based; procedure, shortened: as §1
[8] = Antiproliferative activity against human G477 cells incubated for 9 to 12 days by IncuCyte zoom live-cell imaging analysis; assay type: functional, cell-based; procedure, shortened: as §1
[9] = Antiproliferative activity against human HF5205 cells incubated for 9 to 12 days by IncuCyte zoom live-cell imaging analysis; assay type: functional, cell-based; procedure, shortened: as §1
[10] = system: G729; assay: Induction of apoptosis in human G729 cells at 1 uM after 5 days by Annexin-V staining based IncuCyte live cell imaging analysis; assay type: functional; conditions: time 5.0 day
[11] = Antiproliferative activity against human BT119 cells incubated for 9 to 12 days by IncuCyte zoom live-cell imaging analysis; assay type: functional, cell-based
[12] = Antiproliferative activity against human G702 cells incubated for 9 to 12 days by IncuCyte zoom live-cell imaging analysis; assay type: functional, cell-based; procedure, shortened: as §1
[13] = system: G411; assay: Antiproliferative activity against human G411 cells incubated for 9 to 12 days by IncuCyte zoom live-cell imaging analysis; assay type: functional, cell-based; procedure, shortened: as §1
[14] = target: Protein arginine N-methyltransferase 5 (Homo sapiens) (UniProt O14744); assay: Inhibition of PRMT5 in human G411 cells assessed as reduction in SDMA level at 1 uM after 5 days by Western blot analysis; assay type: cell-based; conditions: time 5.0 day
Procedure, shortened: (§4)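 Symmetric dimethylarginine on SmB/B' was measured by western blot with IRDye secondary antibodies and infrared imaging.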

[15] = system: G583; assay: Inhibition of colony formation in human G583 cells assessed as reduction in sphere forming capacity at 1 uM incubated for 14 days by limiting dilution assay; assay type: functional, cell-based; conditions: time 14.0 day; procedure, shortened: as §3
[16] = Antiproliferative activity against human G799 cells incubated for 9 to 12 days by IncuCyte zoom live-cell imaging analysis; assay type: functional, cell-based; procedure, shortened: as §1
[17] = system: G583; assay: Antiproliferative activity against human G583 cells at 1 uM incubated for 9 to 12 days by IncuCyte zoom live-cell imaging analysis; assay type: functional, cell-based; conditions: time 9-12 day
Procedure, shortened: (§5)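 Adherent GSCs were cultured in serum-free medium with EGF and bFGF on poly-L-ornithine/laminin and plated in triplicate in 96-well plates. They were treated at 1 µM, with 1 µM SGC2096 or 0.05% DMSO as controls, for 9–12 days or until DMSO wells were confluent. Medium with drug was refreshed every 5 days. IncuCyte confluence was imaged every 8 h and normalized to each well's initial confluence.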

[18] = target: Protein arginine N-methyltransferase 5 (Homo sapiens) (UniProt O14744); assay: Inhibition of PRMT5 in human G583 cells assessed as reduction in SDMA level at 1 uM after 5 days by Western blot analysis; assay type: cell-based; conditions: time 5.0 day; procedure, shortened: as §4
[19] = system: G411; assay: Induction of apoptosis in human G411 cells at 1 uM after 5 days by Annexin-V staining based IncuCyte live cell imaging analysis; assay type: functional; conditions: time 5.0 day
[20] = Antiproliferative activity against human G861 cells incubated for 9 to 12 days by IncuCyte zoom live-cell imaging analysis; assay type: functional, cell-based; procedure, shortened: as §1
[21] = Antiproliferative activity against human BT143 cells incubated for 9 to 12 days by IncuCyte zoom live-cell imaging analysis; assay type: functional, cell-based
[22] = Antiproliferative activity against human G895 cells incubated for 9 to 12 days by IncuCyte zoom live-cell imaging analysis; assay type: functional, cell-based; procedure, shortened: as §1
[23] = Antiproliferative activity against human G583 cells incubated for 9 to 12 days by IncuCyte zoom live-cell imaging analysis; assay type: functional, cell-based; procedure, shortened: as §1
[24] = system: G411; assay: Antiproliferative activity against human G411 cells at 1 uM incubated for 9 to 12 days by IncuCyte zoom live-cell imaging analysis; assay type: functional, cell-based; conditions: time 9-12 day; procedure, shortened: as §5
[25] = system: G561; assay: Antiproliferative activity against human G561 cells at 1 uM incubated for 9 to 12 days by IncuCyte zoom live-cell imaging analysis; assay type: functional, cell-based; conditions: time 9-12 day; procedure, shortened: as §5
[26] = target: Protein arginine N-methyltransferase 5 (Homo sapiens) (UniProt O14744); assay: Inhibition of PRMT5 in human G729 cells assessed as reduction in SDMA level at 1 uM after 7 days by Western blot analysis; assay type: cell-based; conditions: time 7.0 day
[27] = Antiproliferative activity against human G561 cells incubated for 9 to 12 days by IncuCyte zoom live-cell imaging analysis; assay type: functional, cell-based; procedure, shortened: as §1
[28] = target: Protein arginine N-methyltransferase 5 (Homo sapiens) (UniProt O14744); assay: Inhibition of PRMT5 in human G549 cells assessed as reduction in SDMA level at 1 uM after 7 days by Western blot analysis; assay type: cell-based; conditions: time 7.0 day
[29] = Antiproliferative activity against human BT069 cells incubated for 9 to 12 days by IncuCyte zoom live-cell imaging analysis; assay type: functional, cell-based
[30] = target: Protein arginine N-methyltransferase 5 (Homo sapiens) (UniProt O14744); assay: Inhibition of PRMT5 in HFNS cells assessed as reduction in SDMA level at 1 uM after 5 days by Western blot analysis; assay type: cell-based; conditions: time 5.0 day
[31] = Antiproliferative activity against human G837 cells incubated for 9 to 12 days by IncuCyte zoom live-cell imaging analysis; assay type: functional, cell-based; procedure, shortened: as §1
[32] = system: G729; assay: Induction of senescence in human G729 cells at 1 uM after 5 days by SA-beta-galactosidase based assay; assay type: functional, cell-based; conditions: time 5.0 day; procedure, shortened: as §2
[33] = Antiproliferative activity against human G564 cells incubated for 9 to 12 days by IncuCyte zoom live-cell imaging analysis; assay type: functional, cell-based; procedure, shortened: as §1
[34] = Antiproliferative activity against human G876 cells incubated for 9 to 12 days by IncuCyte zoom live-cell imaging analysis; assay type: functional, cell-based; procedure, shortened: as §1
[35] = target: Protein arginine N-methyltransferase 5 (Homo sapiens) (UniProt O14744); assay: Inhibition of PRMT5 in human G561 cells assessed as reduction in SDMA level at 1 uM after 5 days by Western blot analysis; assay type: cell-based; conditions: time 5.0 day; procedure, shortened: as §4
[36] = Antiproliferative activity against human BT147 cells incubated for 9 to 12 days by IncuCyte zoom live-cell imaging analysis; assay type: functional, cell-based
[37] = Antiproliferative activity against human G851 cells incubated for 9 to 12 days by IncuCyte zoom live-cell imaging analysis; assay type: functional, cell-based; procedure, shortened: as §1
[38] = system: G583; assay: Induction of senescence in human G583 cells at 1 uM after 5 days by SA-beta-galactosidase based assay; assay type: functional, cell-based; conditions: time 5.0 day; procedure, shortened: as §2

Protein arginine N-methyltransferase 5 (Homo sapiens), sequence (O14744 whole entry): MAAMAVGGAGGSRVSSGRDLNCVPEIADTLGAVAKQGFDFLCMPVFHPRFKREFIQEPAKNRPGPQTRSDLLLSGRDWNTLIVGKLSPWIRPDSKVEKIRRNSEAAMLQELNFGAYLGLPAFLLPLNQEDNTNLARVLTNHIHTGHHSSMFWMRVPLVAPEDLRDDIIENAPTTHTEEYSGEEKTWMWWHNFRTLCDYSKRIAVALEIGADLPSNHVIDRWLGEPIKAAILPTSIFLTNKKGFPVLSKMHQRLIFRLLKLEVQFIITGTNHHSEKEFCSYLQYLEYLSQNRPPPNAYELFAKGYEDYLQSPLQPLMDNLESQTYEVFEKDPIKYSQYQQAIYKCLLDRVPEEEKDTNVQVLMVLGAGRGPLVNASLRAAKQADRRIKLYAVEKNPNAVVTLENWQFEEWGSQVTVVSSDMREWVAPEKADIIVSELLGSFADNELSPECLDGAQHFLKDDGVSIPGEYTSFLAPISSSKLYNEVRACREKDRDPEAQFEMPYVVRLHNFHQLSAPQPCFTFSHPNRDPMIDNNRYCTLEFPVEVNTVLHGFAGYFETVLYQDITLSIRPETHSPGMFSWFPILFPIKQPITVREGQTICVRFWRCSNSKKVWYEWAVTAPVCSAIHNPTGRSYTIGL

| SMILES | IC50 [1] | IC50 [2] | Activity [3] | IC50 [4] | inhibition [5] | inhibition [6] | EC50 [7] | EC50 [8] | EC50 [9] | Activity [10] | IC50 [11] | IC50 [12] | EC50 [13] | inhibition [14] | inhibition [15] | IC50 [16] | Activity [17] | inhibition [18] | Activity [19] | IC50 [20] | other results |
| --- | --- | --- | --- | --- | --- | --- | --- | --- | --- | --- | --- | --- | --- | --- | --- | --- | --- | --- | --- | --- | --- |
| O=C(NC[C@H](O)CN1CCc2ccccc2C1)c1ccnc(NC2CCC2)c1 | 830 nM | 2050 nM | Active | 16400 nM | Active | Active | 480 nM | 3180 nM | 7 nM | Active | 8640 nM | 1620 nM | 100 nM | Active | Active | 680 nM | Active | Active | Active | 1280 nM | IC50 [21]: 600 nM; IC50 [22]: 640 nM; EC50 [23]: 440 nM; Activity [24]: Active; Activity [25]: Active; inhibition [26]: Active; EC50 [27]: 1000 nM; inhibition [28]: Active; IC50 [29]: 690 nM; inhibition [30]: Active; IC50 [31]: 5010 nM; Activity [32]: Active; IC50 [33]: 230 nM; IC50 [34]: 2450 nM; inhibition [35]: Active; IC50 [36]: 170 nM; IC50 [37]: 570 nM; Activity [38]: Active |
| Nc1ncnc2c1ccn2[C@@H]1O[C@H]([C@H](O)c2ccccc2)[C@@H](O)[C@H]1O | 10 nM | 30 nM | Active | 120 nM | Active | Active | 10 nM | 40 nM | 9 nM | Active | 230 nM | 20 nM | 19 nM | Active | Active | 20 nM | Active | Active | Active | 40 nM | IC50 [21]: 160 nM; IC50 [22]: 100 nM; EC50 [23]: 15 nM; Activity [24]: Active; Activity [25]: Active; inhibition [26]: Active; EC50 [27]: 10 nM; inhibition [28]: Active; IC50 [29]: 30 nM; inhibition [30]: Active; IC50 [31]: 40 nM; Activity [32]: Active; IC50 [33]: 30 nM; IC50 [34]: 30 nM; inhibition [35]: Active; IC50 [36]: 10 nM; IC50 [37]: 10 nM; Activity [38]: Active |
